Active and inactive are the calls of the source. The rule behind the calls is not given here.
Columns and labels:
Histamine H3 receptor [1] = target: T1, Histamine H3 receptor (Homo sapiens, UniProt Q9Y5N1); experiment: Displacement of [3H]RAMHA from human histamine H3 receptor expressed in SK-N-MC cells; assay type: cell-based
In short: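 SK-N-MC membranes bearing human H3 incubated 60 min at room temperature with 0.5 nM [3H]-(R)-α-methylhistamine and competitor (0.01 nM to 10 µM). Rapid filtration, two washes in ice-cold 50 mM Tris–HCl/5 mM EDTA. Nonspecific binding with 10 µM histamine. pKi via Cheng–Prusoff; means of 4–6 experiments.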

Histamine H3 receptor [2] = target: T1, Histamine H3 receptor; experiment: Antagonist activity at human histamine H3 receptor expressed in SK-N-MC cells by CRE-mediated beta-galactosidase reporter gene assay administered 10 mins before (R)-alpha-methylhistamine challenge after 6 hrs; assay type: functional, cell-based
In short: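 SK-N-MC cells stably carrying human H3 and a β-galactosidase reporter. Compound added to medium, forskolin 5 min later, then (R)-α-methylhistamine 10 min after compound; 6 h at 37 °C. Cells lysed in phosphate assay buffer (pH 8) with 0.5% Triton and 40 mM β-mercaptoethanol; β-galactosidase read at 570 nm. Means of 4–6 experiments.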

Histamine H4 receptor = Histamine H4 receptor (Homo sapiens, UniProt Q9H3N8); experiment: Displacement of [3H]histamine from human histamine H4 receptor expressed in SK-N-MC cells at upto 10 uM
Sequence of Histamine H4 receptor (Q9H3N8 whole entry): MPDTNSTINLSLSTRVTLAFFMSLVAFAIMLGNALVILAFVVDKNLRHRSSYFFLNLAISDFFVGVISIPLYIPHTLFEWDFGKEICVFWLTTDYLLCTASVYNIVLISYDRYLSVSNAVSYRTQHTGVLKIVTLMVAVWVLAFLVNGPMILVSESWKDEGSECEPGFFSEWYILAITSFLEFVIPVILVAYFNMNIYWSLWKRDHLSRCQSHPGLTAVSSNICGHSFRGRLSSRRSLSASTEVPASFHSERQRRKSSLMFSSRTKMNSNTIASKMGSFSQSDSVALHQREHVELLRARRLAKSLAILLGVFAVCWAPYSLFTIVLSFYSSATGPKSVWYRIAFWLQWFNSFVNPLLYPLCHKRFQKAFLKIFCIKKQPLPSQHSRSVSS

[3] = target: T2, Acetylcholinesterase (Rattus norvegicus) (UniProt P37136); experiment: Inhibition of acetylcholinesterase in Wistar rat brain homogenate at upto 10 uM by Ellman's method; assay type: tissue-based
T2 sequence (whole entry): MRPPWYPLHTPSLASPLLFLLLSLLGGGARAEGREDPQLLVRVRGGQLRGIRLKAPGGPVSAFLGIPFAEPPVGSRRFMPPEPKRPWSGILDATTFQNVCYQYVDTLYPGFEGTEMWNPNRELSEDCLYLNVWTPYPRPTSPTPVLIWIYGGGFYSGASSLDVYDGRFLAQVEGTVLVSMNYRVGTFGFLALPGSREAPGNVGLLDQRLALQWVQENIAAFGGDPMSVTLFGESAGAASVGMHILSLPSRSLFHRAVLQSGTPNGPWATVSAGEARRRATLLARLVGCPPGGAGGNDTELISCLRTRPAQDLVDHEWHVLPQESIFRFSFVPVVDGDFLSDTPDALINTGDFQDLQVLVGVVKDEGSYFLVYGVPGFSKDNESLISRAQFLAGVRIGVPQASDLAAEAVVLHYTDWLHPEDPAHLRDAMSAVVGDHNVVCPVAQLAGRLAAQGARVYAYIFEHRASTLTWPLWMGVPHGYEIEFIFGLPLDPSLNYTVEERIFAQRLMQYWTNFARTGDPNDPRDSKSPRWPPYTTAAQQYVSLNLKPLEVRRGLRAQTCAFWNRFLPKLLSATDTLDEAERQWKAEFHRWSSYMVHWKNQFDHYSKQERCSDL

Histamine H3 receptor [4] = target: Histamine H3 receptor (Rattus norvegicus, UniProt Q9QYN8); experiment: Displacement of [3H]RAMHA from histamine H3 receptor in Wistar rat brain membrane; assay type: cell membranes
Sequence of Histamine H3 receptor (Rattus norvegicus, UniProt Q9QYN8) (Q9QYN8 whole entry): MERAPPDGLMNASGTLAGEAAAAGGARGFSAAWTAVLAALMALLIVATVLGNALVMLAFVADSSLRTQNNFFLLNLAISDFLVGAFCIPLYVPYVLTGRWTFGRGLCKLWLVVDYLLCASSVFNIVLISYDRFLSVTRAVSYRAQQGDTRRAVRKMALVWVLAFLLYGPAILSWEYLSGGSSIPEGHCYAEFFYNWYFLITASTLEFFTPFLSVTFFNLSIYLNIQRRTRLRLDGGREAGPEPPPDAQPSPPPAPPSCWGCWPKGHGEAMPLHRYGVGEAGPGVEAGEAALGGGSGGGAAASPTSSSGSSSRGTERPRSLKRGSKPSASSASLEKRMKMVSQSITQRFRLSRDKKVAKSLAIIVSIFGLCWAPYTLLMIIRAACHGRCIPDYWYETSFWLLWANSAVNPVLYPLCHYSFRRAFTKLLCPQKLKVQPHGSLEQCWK
In short: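 Membranes from male Wistar rat brain (150–200 g) incubated 45 min with 0.5 nM [3H]RAMHA and compound (0.03 nM to 10 µM) in 50 mM Tris–HCl pH 7.4, 50 mM NaCl, 0.5 mM EDTA. Vacuum filtration, two ice-cold buffer rinses. Nonspecific binding set with 10 µM thioperamide. pKi by Cheng–Prusoff.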

[5] = target: Histamine H3 receptor (Cavia porcellus) (UniProt Q9JI35); experiment: Antagonist activity at histamine H3 receptor in electrically-stimulated guinea pig ileum assessed as inhibition of (R)-alpha-methylhistamine-induced twitch contraction in presence of 1 uM mepyramine; assay type: functional, tissue-based
Sequence of Histamine H3 receptor (Cavia porcellus) (Q9JI35 whole entry): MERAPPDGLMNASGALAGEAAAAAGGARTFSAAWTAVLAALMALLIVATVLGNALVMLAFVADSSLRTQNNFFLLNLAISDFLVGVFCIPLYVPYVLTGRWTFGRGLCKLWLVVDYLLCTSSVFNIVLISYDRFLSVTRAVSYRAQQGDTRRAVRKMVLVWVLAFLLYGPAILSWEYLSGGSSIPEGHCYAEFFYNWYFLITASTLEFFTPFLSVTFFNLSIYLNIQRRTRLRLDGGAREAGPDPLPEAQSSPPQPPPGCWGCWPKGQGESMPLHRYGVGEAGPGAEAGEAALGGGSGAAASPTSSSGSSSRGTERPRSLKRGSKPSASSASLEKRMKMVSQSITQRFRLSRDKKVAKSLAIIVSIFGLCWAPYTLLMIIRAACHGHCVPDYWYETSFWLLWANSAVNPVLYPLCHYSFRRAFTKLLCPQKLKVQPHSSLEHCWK
In short: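 Guinea-pig ileum, electrically stimulated (0.1 Hz, 1 ms, submaximal voltage). Twitch inhibition by cumulative (R)-α-methylhistamine (1 nM to 1 µM) with 1 µM mepyramine present. Compounds tested at 1 nM to 30 µM. Potency as pKB from Furchgott's equation, or as pD2′ (Van Rossum) for non-surmountable antagonism.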

[6] = target: Histamine H2 receptor (Cavia porcellus) (UniProt P47747); experiment: Antagonist activity at histamine H2 receptor in guinea pig atrium assessed as changes in rate of spontaneous beat at upto 10 uM; assay type: functional, tissue-based; conditions: Cardiac atrium
Sequence of Histamine H2 receptor (Cavia porcellus) (P47747 whole entry): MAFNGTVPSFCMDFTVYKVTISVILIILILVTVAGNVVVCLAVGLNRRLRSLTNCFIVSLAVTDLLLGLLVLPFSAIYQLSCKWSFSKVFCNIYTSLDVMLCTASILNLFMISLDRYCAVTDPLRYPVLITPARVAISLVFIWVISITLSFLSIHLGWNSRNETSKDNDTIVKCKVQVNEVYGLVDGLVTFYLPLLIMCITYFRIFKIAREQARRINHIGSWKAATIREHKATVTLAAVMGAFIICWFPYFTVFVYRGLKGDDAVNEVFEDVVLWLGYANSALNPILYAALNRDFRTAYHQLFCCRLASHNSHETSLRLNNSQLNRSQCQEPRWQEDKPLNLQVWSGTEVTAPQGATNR
In short: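 Guinea-pig atria (H2) in Ringer–Locke at 31 °C (mM: NaCl 154.0, KCl 5.6, CaCl2 1.08, NaHCO3 5.95, glucose 11.1), gassed 95% O2–5% CO2. Spontaneous beating rate recorded by cardiotachograph. Cumulative dimaprit curves (0.1–100 µM) run without and with compound up to 10 µM. Affinity given as pKB by Furchgott, or as pD2′ by Van Rossum if non-surmountable.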

[7] = target: Histamine H1 receptor (Cavia porcellus) (UniProt P31389); experiment: Antagonist activity at histamine H1 receptor in guinea pig terminal ileum at upto 10 uM; assay type: functional, tissue-based
Sequence of Histamine H1 receptor (Cavia porcellus) (P31389 whole entry): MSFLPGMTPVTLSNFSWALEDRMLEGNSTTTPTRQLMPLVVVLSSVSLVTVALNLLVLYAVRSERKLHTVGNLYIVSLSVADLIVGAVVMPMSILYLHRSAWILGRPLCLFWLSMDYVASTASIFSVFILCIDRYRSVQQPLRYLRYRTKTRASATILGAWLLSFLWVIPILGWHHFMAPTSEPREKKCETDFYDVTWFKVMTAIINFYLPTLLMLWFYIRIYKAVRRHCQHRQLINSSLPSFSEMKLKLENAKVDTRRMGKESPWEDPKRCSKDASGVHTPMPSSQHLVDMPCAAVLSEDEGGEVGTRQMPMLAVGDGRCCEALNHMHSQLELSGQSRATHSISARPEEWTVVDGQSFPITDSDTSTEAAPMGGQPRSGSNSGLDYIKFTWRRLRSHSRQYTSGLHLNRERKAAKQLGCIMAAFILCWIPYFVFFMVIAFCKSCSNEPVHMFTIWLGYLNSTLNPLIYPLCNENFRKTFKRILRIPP
In short: (§1)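 Guinea-pig (250–350 g) terminal ileum (H1) suspended isometrically in Krebs–Henseleit at 37 °C, aerated 95% O2–5% CO2. Cumulative histamine curves (1 nM to 1 µM) run without and with compound up to 10 µM. pKB (apparent pA2) from Furchgott's equation; pD2′ from Van Rossum's equation when antagonism was non-surmountable.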

[8] = target: T2, Acetylcholinesterase (Rattus norvegicus); experiment: Inhibition of acetylcholinesterase in Wistar rat brain homogenate at upto 1 to 100 uM by Ellman's method; assay type: tissue-based
In short: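 Male Wistar rat (150–200 g) brain homogenate in 0.1 M phosphate buffer (pH 8.0) with DTNB (5 mM) and compound at 1–100 µM. Reaction started at 37 °C by adding acetylthiocholine (75 mM solution) and stopped after 15 min with 4% formalin. 5-Thio-2-nitrobenzoate absorbance at 412 nm. Percent inhibition versus control; reported as pIC50.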

SK-N-MC [9] = experiment: Cytotoxicity against human SK-N-MC cells at 1 uM after 6 hrs by MTT test; assay type: functional, cell-based
In short: (§2)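 MTT viability test: SK-N-MC cells held 6 h with compound (1–10 µM) or vehicle. MTT (5 mg/ml stock) added for 3 h, cells washed in PBS, formazan dissolved in 0.1 N HCl in isopropanol, absorbance read at 570 nm. Viability given relative to control.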

SK-N-MC [10] = experiment: Cytotoxicity against human SK-N-MC cells at 10 uM after 6 hrs by MTT test; assay type: functional, cell-based; in short: as §2
Acetylcholinesterase = target: T3, Acetylcholinesterase (Rattus norvegicus, UniProt P37136); experiment: Inhibition of acetylcholinesterase in Wistar rat brain homogenate by Ellman's method; assay type: tissue-based
T3 sequence (P37136 whole entry): T2 sequence (whole entry)

[11] = target: Histamine H1 receptor (Cavia porcellus) (UniProt P31389); experiment: Antagonist activity at histamine H1 receptor in guinea pig terminal ileum; assay type: functional, tissue-based; in short: as §1

T1 sequence (Q9Y5N1 whole entry): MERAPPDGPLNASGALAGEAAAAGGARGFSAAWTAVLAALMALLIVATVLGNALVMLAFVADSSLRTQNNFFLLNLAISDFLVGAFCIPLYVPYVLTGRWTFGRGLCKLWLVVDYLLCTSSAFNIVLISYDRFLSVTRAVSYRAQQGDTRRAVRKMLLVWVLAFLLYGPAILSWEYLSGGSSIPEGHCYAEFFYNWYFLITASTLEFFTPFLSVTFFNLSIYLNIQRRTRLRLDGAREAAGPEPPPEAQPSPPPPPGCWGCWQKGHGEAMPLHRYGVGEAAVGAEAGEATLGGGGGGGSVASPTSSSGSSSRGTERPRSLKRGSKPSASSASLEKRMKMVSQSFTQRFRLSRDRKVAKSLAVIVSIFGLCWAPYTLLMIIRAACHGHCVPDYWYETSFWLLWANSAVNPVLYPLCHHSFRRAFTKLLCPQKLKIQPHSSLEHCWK

Structure (SMILES)	Ki (Histamine H3 receptor [1]) [nM]	pKb (Histamine H3 receptor [2])	Activity (Histamine H4 receptor)	Activity [3]	Ki (Histamine H3 receptor [4]) [nM]	pKb [5]	Activity [6]	Activity [7]	inhibition [8] [%]	Activity (SK-N-MC [9])	Activity (SK-N-MC [10])	IC50 (Acetylcholinesterase) [nM]	pKb [11]	pD2 [11]
CN(C)CCc1ccc(-c2ccc(CCN(C)C)cc2)cc1	5.13	8.06	inactive	inactive	19.5	8.04	inactive	inactive	–	–	–	–	–	–
CN(Cc1ccc(-c2ccc(CN3CCCCC3)cc2)cc1)C1CCCCC1	2.75	9.19	inactive	–	7.41	8.46	inactive	–	93	Not toxic	Not toxic	1380	5.56	–
c1cc(-c2ccc(CN3CCOCC3)cc2)ccc1CN1CCCCC1	19.5	7.77	inactive	inactive	15.5	9.07	inactive	inactive	–	Not toxic	Not toxic	–	–	–
CN(C)Cc1ccc(-c2ccc(CN(C)C)cc2)cc1	–	8.17	inactive	inactive	–	8.46	inactive	inactive	–	Not toxic	Not toxic	–	–	–
CC1CCN(Cc2ccc(-c3ccc(CN4CCC(C)CC4)cc3)cc2)CC1	–	7.68	inactive	–	–	7.3	inactive	–	83	Not toxic	Not toxic	3550	5.89	–
O=C1CCCCN1Cc1ccc(-c2ccc(CN3CCCCC3)cc2)cc1	–	7.46	inactive	inactive	–	7.57	inactive	inactive	–	Not toxic	Not toxic	–	–	–
c1cc(-c2ccc(CN3CCOCC3)cc2)ccc1CN1CCOCC1	–	7.67	inactive	inactive	–	–	inactive	inactive	–	Not toxic	Not toxic	–	–	–
CCN(CC)Cc1ccc(-c2ccc(CN(CC)CC)cc2)cc1	2.82	8.96	inactive	inactive	2.4	9.34	inactive	inactive	–	Not toxic	Not toxic	–	–	–
CC1CCN(Cc2ccc(-c3ccc(CN4CCCCC4)cc3)cc2)CC1	2.4	8.64	inactive	–	5.75	8.75	inactive	inactive	93	Not toxic	Not toxic	1410	–	–
CCN(CC)Cc1ccc(-c2ccc(CN3CCCCC3)cc2)cc1	1.95	8.9	inactive	inactive	2.57	9.41	inactive	inactive	–	Not toxic	Not toxic	–	–	–
CC(=O)N1CCN(Cc2ccc(-c3ccc(CN4CCCCC4)cc3)cc2)CC1	–	7.86	inactive	–	–	7.79	inactive	–	79	Not toxic	Not toxic	11500	–	4.46
C(CCCCN1CCCCC1)CCCCN1CCCCC1	4.47	–	–	–	15.8	–	–	–	–	–	–	–	–	–
CCCN(CCC)Cc1ccc(-c2ccc(CN3CCCCC3)cc2)cc1	1.74	8.18	inactive	–	3.16	9.12	inactive	–	93	Not toxic	Not toxic	1480	5.48	–

Source: ChEMBL document CHEMBL1151697, “Synthesis and structure-activity relationships for biphenyl H3 receptor antagonists with moderate anti-cholinesterase activity” (Bioorg Med Chem, 2008)
